ChEMBL document CHEMBL1135694, “Optimization of alkylidene hydrazide based human glucagon receptor antagonists. Discovery of the highly potent and orally available 3-cyano-4-hydroxybenzoic acid [1-(2,3,5,6-tetramethylbenzyl)-1H-indol-4-ylmethylene]hydrazide” (J Med Chem, 2002)

Assays:
Glucagon receptor = Glucagon receptor (Homo sapiens, UniProt P47871); assay: In vitro binding affinity for recombinant human glucagon receptor (hGGR) in BHK cells; assay type: cell-based
In short: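 Membranes (4 µg) from BHK cells expressing the cloned human glucagon receptor. Compounds were diluted in DMSO, and a glucagon standard curve was run. IC50 given as mean ± SD, n = 3.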

[1] = Turnover in rat liver microsomes; assay type: ADME, Microsome
In short: (§1)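 Rat liver microsomes (0.331 mg/mL protein) with 10 µM compound, 1 mM UDP-GA and 1 mM NADPH in KH2PO4 buffer, pH 7.4, at 37 °C. Sampled at 0-30 min (n = 3), stopped with MeCN. Rate was taken from parent disappearance by LC-MS.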

Rattus norvegicus = organism: Rattus norvegicus; assay: In vitro metabolic turnover in rat liver microsomes was determined; assay type: functional; conditions: Microsome; in short: as §1

Chain of Glucagon receptor (P47871 whole entry): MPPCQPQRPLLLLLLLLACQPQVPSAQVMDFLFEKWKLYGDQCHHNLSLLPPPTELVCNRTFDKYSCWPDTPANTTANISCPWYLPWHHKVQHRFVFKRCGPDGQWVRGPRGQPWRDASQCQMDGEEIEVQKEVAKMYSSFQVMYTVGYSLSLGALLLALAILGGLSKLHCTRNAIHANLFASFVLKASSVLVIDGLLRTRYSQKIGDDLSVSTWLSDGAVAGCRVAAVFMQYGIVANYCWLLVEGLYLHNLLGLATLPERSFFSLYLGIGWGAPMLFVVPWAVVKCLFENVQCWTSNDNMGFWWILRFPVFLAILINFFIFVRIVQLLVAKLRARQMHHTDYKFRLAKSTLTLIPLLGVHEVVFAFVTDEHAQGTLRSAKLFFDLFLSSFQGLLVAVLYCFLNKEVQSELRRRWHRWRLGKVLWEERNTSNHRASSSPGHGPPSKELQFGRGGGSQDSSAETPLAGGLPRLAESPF

| SMILES | IC50 (Glucagon receptor) | Metabolism [1] | Metabolism (pM min-1 mg-1) (Rattus norvegicus) |
| --- | --- | --- | --- |
| O=C(N/N=C/c1ccc(O)c2ccccc12)c1ccc(O)c(Cl)c1 | 0.203 µM | – | – |
| CN(C)CCN(C)C(=O)Cc1ccc(/C=N/NC(=O)c2ccc(O)c(Cl)c2)c2ccccc12 | 0.441 µM | – | – |
| CCN(CC)C(=O)c1ccc(/C=N/NC(=O)c2ccc(O)c(Cl)c2)c2ccccc12 | 0.0354 µM | 124 pmol/min/mg | – |
| COCc1ccc(/C=N/NC(=O)c2ccc(O)c(Cl)c2)c2ccccc12 | 0.0755 µM | – | – |
| O=C(N/N=C/c1ccc(OCCNCCc2ccc(Br)cc2)c2ccccc12)c1ccc(O)c(Cl)c1 | 0.0197 µM | 250 pmol/min/mg | – |
| COc1cc(NC(=O)CCc2ccc(C(F)(F)F)cc2)ccc1/C=N/NC(=O)c1ccc(O)c(C#N)c1 | 0.0157 µM | – | – |
| O=C(N/N=C/c1ccc(OCCNCc2ccccc2OC(F)(F)F)c2ccccc12)c1ccc(O)c(Cl)c1 | 0.0543 µM | 233 pmol/min/mg | – |
| Cc1cc(C)c(Cn2ccc3c(/C=N/NC(=O)c4ccc(O)c(Cl)c4)cccc32)c(C)c1 | 0.0058 µM | – | – |
| N#Cc1cc(C(=O)N/N=C/c2cn(C(=O)CC3CCCC3)c3ccccc23)ccc1O | 0.0064 µM | 136 pmol/min/mg | – |
| CC1CCCCN1C(=O)Cc1ccc(/C=N/NC(=O)c2ccc(O)c(Cl)c2)c2ccccc12 (centres undefined) | 0.0083 µM | 267 pmol/min/mg | – |
| O=C(N/N=C/c1ccc(C(=O)NCCc2ccc(Cl)cc2)c2ccccc12)c1ccc(O)c(Cl)c1 | 0.0059 µM | 32 pmol/min/mg | – |
| O=C(N/N=C/c1ccc(CS(=O)(=O)C2CCCC2)c2ccccc12)c1ccc(O)c(Cl)c1 | 0.221 µM | – | – |
| CN(C)CCN(Cc1ccccc1)C(=O)Cc1ccc(/C=N/NC(=O)c2ccc(O)c(C#N)c2)c2ccccc12 | 0.0104 µM | 240 pmol/min/mg | – |
| O=C(N/N=C/c1ccc(CO)c2ccccc12)c1ccc(O)c(Cl)c1Cl | 0.0538 µM | – | 103 |
| O=C(N/N=C/c1ccc(C(=O)N2CCN(Cc3ccc(Cl)cc3)CC2)c2ccccc12)c1ccc(O)c(Cl)c1 | 0.0113 µM | 77 pmol/min/mg | – |
| Cc1cc(C)c(C)c(Cn2ccc3c(/C=N/NC(=O)c4ccc(O)c(Cl)c4)cccc32)c1C | 0.0053 µM | 105 pmol/min/mg | – |
| O=C(N/N=C/c1cn(Cc2ccc(OC(F)F)cc2)c2ccccc12)c1ccc(O)c(Cl)c1 | 0.305 µM | – | – |
| COc1cc(NC(=O)CSc2ccc(OC(F)(F)F)cc2)ccc1/C=N/NC(=O)c1ccc(O)c(Cl)c1 | 0.0145 µM | 23 pmol/min/mg | – |
| COc1cc(NC(=O)Cc2cccc(C(F)(F)F)c2)ccc1/C=N/NC(=O)c1ccc(O)c(C#N)c1 | 0.0478 µM | 51 pmol/min/mg | – |
| N#Cc1cc(C(=O)N/N=C/c2ccc(N(C(=O)C3CCCC3)C(=O)C3CCCC3)c3ccccc23)ccc1O | 0.0028 µM | 250 pmol/min/mg | – |
| O=C(N/N=C/c1ccc(CC(=O)N2CCN(Cc3ccccc3)CC2)c2ccccc12)c1ccc(O)c(Cl)c1 | 0.0092 µM | 359 pmol/min/mg | – |
| O=C(N/N=C/c1ccc(CO)c2ccccc12)c1ccc(O)c(F)c1 | 0.0294 µM | 89 pmol/min/mg | – |
| O=C(N/N=C/c1ccc(CN2CCN(Cc3ccc(Cl)cc3)CC2)c2ccccc12)c1ccc(O)c(Cl)c1 | 0.0967 µM | 51 pmol/min/mg | – |
| O=C(N/N=C/c1cccc2c1ccn2Cc1ccc(C(F)(F)F)cc1)c1ccc(O)c(Cl)c1 | 0.0338 µM | 116 pmol/min/mg | – |

| SMILES | IC50 (Glucagon receptor) | Metabolism [1] | Metabolism (pM min-1 mg-1) (Rattus norvegicus) |
| --- | --- | --- | --- |
| N#Cc1cc(C(=O)N/N=C/c2ccc(OCC(=O)N3CC=C(c4ccc(Br)cc4)CC3)c3ccccc23)ccc1O | 0.0061 µM | 50 pmol/min/mg | – |
| COc1cc(/C=N/NC(=O)c2ccc(O)c(Cl)c2)ccc1NC(=O)Cc1csc2ccccc12 | 0.0632 µM | 74 pmol/min/mg | – |
| CC(C)c1ccc(Cn2ccc3c(/C=N/NC(=O)c4ccc(O)c(Cl)c4)cccc32)cc1 | 0.023 µM | 48 pmol/min/mg | – |
| O=C(N/N=C/c1ccc(OCC(=O)N2CCc3ccccc3C2)c2ccccc12)c1ccc(O)c(Cl)c1 | 0.0138 µM | 254 pmol/min/mg | – |
| O=C(COc1ccc(/C=N/NC(=O)c2ccc(O)c(Cl)c2)c2ccccc12)NC1CCN(Cc2ccccc2)C1 (centres undefined) | 0.0893 µM | 187 pmol/min/mg | – |
| O=C(N/N=C/c1ccc(CC(=O)N2CCN(c3ccc(F)cc3)CC2)c2ccccc12)c1ccc(O)c(Cl)c1 | 0.0123 µM | 160 pmol/min/mg | – |
| COc1cc(NC(=O)CCc2ccc(C(F)(F)F)cc2)ccc1/C=N/NC(=O)c1ccc(O)c(Cl)c1 | 0.0335 µM | – | – |
| O=C(N/N=C/c1cccc2c(OCc3ccc(OC(F)(F)F)cc3)cccc12)c1ccc(O)c(Cl)c1 | 0.0129 µM | – | – |
| CN1CCN(C(=O)Cc2ccc(/C=N/NC(=O)c3ccc(O)c(Cl)c3)c3ccccc23)CC1 | 0.268 µM | 283 pmol/min/mg | – |
| O=C(N/N=C/c1ccc(OCC(=O)N2CCC(O)(c3ccc(Br)cc3)CC2)c2ccccc12)c1ccc(O)c(Cl)c1 | 0.0114 µM | – | – |
| CC(C)(C)C(=O)Nc1ccc(/C=N/NC(=O)c2ccc(O)c(Cl)c2)c2ccccc12 | 0.033 µM | 45 pmol/min/mg | – |
| O=C(N/N=C/c1ccc(NC(=O)C2CCCC2)c2ccccc12)c1ccc(O)c(Cl)c1 | 0.0388 µM | 134 pmol/min/mg | – |
| CCN(CC)C(=O)Cc1ccc(/C=N/NC(=O)c2ccc(O)c(C#N)c2)c2ccccc12 | 0.0165 µM | 130 pmol/min/mg | – |
| COc1cc(OCCN2CCc3ccccc3C2)ccc1/C=N/NC(=O)c1ccc(O)c(Cl)c1 | 0.12 µM | 322 pmol/min/mg | – |
| O=C(N/N=C/c1ccc(CC(=O)N2CCN(c3ccccc3F)CC2)c2ccccc12)c1ccc(O)c(Cl)c1 | 0.0079 µM | 178 pmol/min/mg | – |
| CCN(CC)C(=O)Cn1ccc2c(/C=N/NC(=O)c3ccc(O)c(Cl)c3)cccc21 | 2.54 µM | 165 pmol/min/mg | – |
| CCN(CC)C(=O)Cc1ccc(/C=N/NC(=O)c2ccc(O)c(Cl)c2)c2ccccc12 | 0.0226 µM | 323 pmol/min/mg | – |
| COc1cc(/C=N/NC(=O)c2ccc(O)c(Cl)c2)cc(Cl)c1OCCN1CCc2ccccc2C1 | 0.485 µM | – | – |
| N#Cc1cc(C(=O)N/N=C/c2ccc(C(=O)N3CCN(Cc4ccc(Cl)cc4)CC3)c3ccccc23)ccc1O | 0.0049 µM | 53 pmol/min/mg | – |
| N#Cc1cc(C(=O)N/N=C/c2ccc(CO)c3ccccc23)ccc1O | 0.0298 µM | 37 pmol/min/mg | – |
| CC(C)S(=O)(=O)Cc1ccc(/C=N/NC(=O)c2ccc(O)c(C#N)c2)c2ccccc12 | 0.163 µM | 31 pmol/min/mg | – |
| O=C(N/N=C/c1cccc2c1ccn2Cc1ccc(Cl)c(Cl)c1)c1ccc(O)c(Cl)c1 | 0.0275 µM | 190 pmol/min/mg | – |
| O=C(N/N=C/c1cccc2c1ccn2Cc1ccc(OC(F)(F)F)cc1)c1ccc(O)c(Cl)c1 | 0.0229 µM | – | – |
| O=C(N/N=C/c1ccc(OCC(=O)N2CC=C(c3ccc(Br)cc3)CC2)c2ccccc12)c1ccc(O)c(Cl)c1 | 0.0066 µM | 44 pmol/min/mg | – |

| SMILES | IC50 (Glucagon receptor) | Metabolism [1] | Metabolism (pM min-1 mg-1) (Rattus norvegicus) |
| --- | --- | --- | --- |
| O=C(N/N=C/c1ccc(OCCNCc2ccc(Cl)c(Cl)c2)c2ccccc12)c1ccc(O)c(Cl)c1 | 0.0147 µM | – | – |
| NC(=O)[C@H](Cc1ccccc1)NCc1ccc(/C=N/NC(=O)c2ccc(O)c(Cl)c2)c2ccccc12 | 0.0618 µM | 178 pmol/min/mg | – |
| O=C(N/N=C/c1ccc2c(ccn2Cc2ccc(OC(F)(F)F)cc2)c1)c1ccc(O)c(Cl)c1 | 0.286 µM | – | – |
| O=C(N/N=C/c1ccc(CS(=O)(=O)Cc2ccc(OC(F)(F)F)cc2)c2ccccc12)c1ccc(O)c(Cl)c1 | 0.0068 µM | 14 pmol/min/mg | – |
| O=C(N/N=C/c1ccc(CC(=O)N2CCN(Cc3ccc(Cl)cc3)CC2)c2ccccc12)c1ccc(O)c(Cl)c1 | 0.0046 µM | 101 pmol/min/mg | – |
| CC1CCCCN1C(=O)Cc1ccc(/C=N/NC(=O)c2ccc(O)c(C#N)c2)c2ccccc12 (centres undefined) | 0.0116 µM | 65 pmol/min/mg | – |
| CCN(CC)C(=O)COc1ccc(/C=N/NC(=O)c2ccc(O)c(Cl)c2)c2ccccc12 | 0.0497 µM | 302 pmol/min/mg | – |
| COc1cc(NC(=O)Cc2ccc(Cl)cc2)ccc1/C=N/NC(=O)c1ccc(O)c(C#N)c1 | 0.0287 µM | – | – |
| COc1cc(OCCNCc2ccc(C(F)(F)F)cc2)ccc1/C=N/NC(=O)c1ccc(O)c(Cl)c1 | 0.133 µM | – | – |
| O=C(N/N=C/c1ccc(N(C(=O)C2CCCC2)C(=O)C2CCCC2)c2ccccc12)c1ccc(O)c(Cl)c1 | 0.0034 µM | – | – |
| CC(C)S(=O)(=O)c1ccc(/C=N/NC(=O)c2ccc(O)c(Cl)c2)c2ccccc12 | 0.357 µM | 110 pmol/min/mg | – |
| O=C(N/N=C/c1ccc(OCCNCc2ccc(OC(F)(F)F)cc2)c2ccccc12)c1ccc(O)c(Cl)c1 | 0.0277 µM | 167 pmol/min/mg | – |
| COc1cc(NC(=O)CCc2ccc(C(F)(F)F)cc2)ccc1/C=N/NC(=O)c1ccc(O)c(Cl)c1.O | 0.0212 µM | 107 pmol/min/mg | – |
| O=C(N/N=C/c1cccc2c(CO)cccc12)c1ccc(O)c(Cl)c1 | 0.2 µM | 225 pmol/min/mg | – |
| COc1ccc2oc(C(=O)Nc3ccc(/C=N/NC(=O)c4ccc(O)c(Cl)c4)c(OC)c3)cc2c1 | 0.0906 µM | 31 pmol/min/mg | – |
| COc1cc(/C=N/NC(=O)c2ccc(O)c(Cl)c2)ccc1NC(=O)COc1ccc(OC(F)(F)F)cc1 | 0.073 µM | 136 pmol/min/mg | – |
| CCC1CCCCN1C(=O)Cc1ccc(/C=N/NC(=O)c2ccc(O)c(Cl)c2)c2ccccc12 (centres undefined) | 0.0074 µM | 279 pmol/min/mg | – |
| CN(C)CCN(Cc1ccccc1)C(=O)Cc1ccc(/C=N/NC(=O)c2ccc(O)c(Cl)c2)c2ccccc12 | 0.0062 µM | – | – |
| CN(C)c1ccc(C(=O)n2cc(/C=N/NC(=O)c3ccc(O)c(C#N)c3)c3ccccc32)cc1 | 0.0191 µM | 606 pmol/min/mg | – |
| O=C(N/N=C/c1cn(Cc2ccccc2)c2ccccc12)c1ccc(O)c(Cl)c1 | 0.615 µM | – | – |
| O=C(COc1ccc(/C=N/NC(=O)c2ccc(O)c(Cl)c2)c2ccccc12)Nc1ccc(Cl)cc1 | 0.0517 µM | – | – |
| CC(C)CS(=O)(=O)c1ccc(/C=N/NC(=O)c2ccc(O)c(Cl)c2)c2ccccc12 | 0.181 µM | 110 pmol/min/mg | – |
| N#Cc1cc(C(=O)N/N=C/c2cccc3c2ccn3Cc2ccc(C(F)(F)F)cc2)ccc1O | 0.0223 µM | 59 pmol/min/mg | – |
| O=C(N/N=C/c1ccc(CO)c2ccccc12)c1ccc(O)c(Cl)c1 | 0.0411 µM | 75 pmol/min/mg | – |
